Experimental data reported in ChEMBL document CHEMBL3817728, “Synthesis, Evaluation, and Mechanism Study of Novel Indole-Chalcone Derivatives Exerting Effective Antitumor Activity Through Microtubule Destabilization in Vitro and in Vivo” (J Med Chem, 2016).

Columns and labels:
[1] = tested on: A2780; experiment: Cytotoxicity against human A2780 cells assessed as cell viability after 48 hrs by MTT assay; format: functional, cell-based; conditions: A2780, 48 h
Summary of the method: (§1)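 Cancer cell lines treated with compound for 48 h, and viability read by MTT assay. IC50 given as mean ± SD from at least three independent experiments.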

[2] = tested on: A549; experiment: Cytotoxicity against human A549 cells assessed as cell viability after 48 hrs by MTT assay; format: functional, cell-based; conditions: A549, 48 h; summary of the method: as §1
[3] = Cytotoxicity against human Bel7402 cells assessed as cell viability after 48 hrs by MTT assay; format: functional, cell-based; conditions: Bel-7402, 48 h; summary of the method: as §1
[4] = tested on: MCF7; experiment: Cytotoxicity against human MCF7 cells assessed as cell viability after 48 hrs by MTT assay; format: functional, cell-based; conditions: MCF7, 48 h; summary of the method: as §1
[5] = Cytotoxicity against human HCT8 cells assessed as cell viability after 48 hrs by MTT assay; format: functional, cell-based; conditions: HCT-8, 48 h; summary of the method: as §1
[6] = tested on: HeLa; experiment: Cytotoxicity against human HeLa cells assessed as cell viability after 48 hrs by MTT assay; format: functional, cell-based; summary of the method: as §1
[7] = target: Tubulin (Sus scrofa, UniProt P02554+P02550); experiment: Inhibition of porcine brain tubulin polymerization measured every 60 secs for 60 mins by DAPI staining-based fluorescence assay
[8] = Cytotoxicity against human MCF7/DX cells assessed as growth inhibition after 48 hrs by MTT assay; format: functional, cell-based
Summary of the method: (§2)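 Drug-resistant lines were tested by a 48 h MTT viability assay. IC50 was derived from dose-response curves and reported as mean ± SE of at least three independent experiments.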

[9] = Cytotoxicity against human A2780/TAX cells assessed as growth inhibition after 48 hrs by MTT assay; format: functional, cell-based; summary of the method: as §2
[10] = tested on: HCT-8; experiment: Resistance index, ratio of IC50 for human HCT8/VCT cells to IC50 for human HCT8 cells; format: functional
[11] = tested on: MCF7; experiment: Resistance index, ratio of IC50 for human MCF7/DX cells to IC50 for human MCF7 cells; format: functional
[12] = tested on: A549; experiment: Resistance index, ratio of IC50 for human A549/CDDP cells to IC50 for human A549 cells; format: functional
[13] = Cytotoxicity against human HCT8/VCT cells assessed as growth inhibition after 48 hrs by MTT assay; format: functional, cell-based; summary of the method: as §2
[14] = tested on: A2780; experiment: Resistance index, ratio of IC50 for human A2780/TAX cells to IC50 for human A2780 cells; format: functional
[15] = Cytotoxicity against human A549/CDDP cells assessed as growth inhibition after 48 hrs by MTT assay; format: functional, cell-based; conditions: A549, 48 h; summary of the method: as §2
[16] = tested on: A549; experiment: Antitumor activity against human A549 cells xenografted in BALB/c nude mouse assessed as tumor growth inhibition at 30 mg/kg, ip administered every other day for 1 month measured every other day post dose relative to vehicle-treated control; format: functional; conditions: read-out: TGI

Row | Structure (SMILES) | IC50 [1] [nM] | IC50 [2] [nM] | IC50 [3] [nM] | IC50 [4] [nM] | IC50 [5] [nM] | IC50 [6] [nM] | IC50 [7] [nM] | IC50 [8] [nM] | IC50 [9] [nM] | Ratio IC50 [10] | Ratio IC50 [11] | Ratio IC50 [12] | IC50 [13] [nM] | Ratio IC50 [14] | IC50 [15] [nM] | inhibition in vivo at 30 mg/kg [16] [%]
1 | COc1ccc2c(/C=C/C(=O)c3ccc(OC)c4c3OC(C)(C)C=C4)c[nH]c2c1 | 41 | 55 | 78 | 56 | 77 | 49 | 4390 | – | – | – | – | – | – | – | – | –
2 | COc1ccc2[nH]cc(/C=C/C(=O)c3cc(OC)c(OC)c(OC)c3)c2c1 | > 1000 | > 1000 | > 1000 | > 1000 | > 1000 | > 1000 | – | – | – | – | – | – | – | – | – | –
3 | CC[C@]1(O)C[C@H]2CN(CCc3c([nH]c4ccccc34)[C@@](C(=O)OC)(c3cc4c(cc3OC)N(C=O)[C@H]3[C@@](O)(C(=O)OC)[C@H](OC(C)=O)[C@]5(CC)C=CCN6CC[C@]43[C@@H]65)C2)C1 [VINCRISTINE] | 26 | 61 | – | 98 | 350 | – | – | 1260 | 168 | 22.5 | 12.9 | 9.2 | 7860 | 6.46 | 561 | –
4 | COc1cc(C(=O)/C(C)=C/c2c[nH]c3cccc(OC)c23)cc(OC)c1OC | > 1000 | > 1000 | > 1000 | > 1000 | > 1000 | > 1000 | – | – | – | – | – | – | – | – | – | –
5 | COc1ccc2c(/C=C/C(=O)c3cc(OC)c(OC)c(OC)c3)cn(C)c2c1 | 25 | 23 | 61 | 87 | 47 | 62 | 3480 | – | – | – | – | – | – | – | – | –
6 | COc1cc(C(=O)/C=C/c2cccc3[nH]ccc23)cc(OC)c1OC | 41 | 36 | 63 | 50 | 57 | 38 | – | – | – | – | – | – | – | – | – | –
7 | COc1ccc2c(/C=C(\C)C(=O)c3cc(OC)c(OC)c(OC)c3)cn(CO)c2c1 | 21 | 8 | 9 | 19 | 17 | 13 | 3590 | – | – | – | – | – | – | – | – | –
8 | COc1cccc2c1C(=O)c1c(O)c3c(c(O)c1C2=O)C[C@@](O)(C(=O)CO)C[C@@H]3O[C@H]1C[C@H](N)[C@H](O)[C@H](C)O1 [DOXORUBICIN] | 980 | 2170 | – | – | 1170 | – | – | 50400 | 3290 | 1.29 | 49.4 | 1.44 | 1510 | 3.35 | 3140 | –
9 | CCCn1cc(/C=C(\C)C(=O)c2cc(OC)c(OC)c(OC)c2)c2ccc(OC)cc21 | 597 | 514 | 614 | 497 | 679 | 531 | – | – | – | – | – | – | – | – | – | –
10 | COc1ccc2c(c1)c(/C=C/C(=O)c1cc(OC)c(OC)c(OC)c1)cn2C | 283 | 164 | 256 | 231 | 315 | 531 | – | – | – | – | – | – | – | – | – | –
11 | COc1ccc2c(/C=C/C(=O)c3cc(OC)c(OC)c(OC)c3)c[nH]c2c1 | 118 | 224 | 351 | 246 | 274 | 261 | – | – | – | – | – | – | – | – | – | –
12 | COc1ccc(/C=C\c2cc(OC)c(OC)c(OC)c2)cc1OP(=O)(O)O [FOSBRETABULIN] | – | – | – | – | – | – | – | – | – | – | – | – | – | – | – | 52.2
13 | COc1ccc2c(c1)c(/C=C/C(=O)c1ccc(OC)c3c1OC(C)(C)C=C3)cn2C | 497 | 452 | 389 | 567 | 675 | 415 | – | – | – | – | – | – | – | – | – | –
14 | COc1ccc(C(=O)/C=C/c2cn(C)c3cccc(OC)c23)c2c1C=CC(C)(C)O2 | > 1000 | > 1000 | > 1000 | > 1000 | > 1000 | > 1000 | – | – | – | – | – | – | – | – | – | –
15 | COc1cc(C(=O)/C=C/c2cn(C)c3cccc(OC)c23)cc(OC)c1OC | > 1000 | > 1000 | > 1000 | > 1000 | > 1000 | > 1000 | – | – | – | – | – | – | – | – | – | –
16 | COc1ccc(C(=O)/C=C/c2c[nH]c3cccc(OC)c23)c2c1C=CC(C)(C)O2 | > 1000 | > 1000 | > 1000 | > 1000 | > 1000 | > 1000 | – | – | – | – | – | – | – | – | – | –

Row | Structure (SMILES) | IC50 [1] [nM] | IC50 [2] [nM] | IC50 [3] [nM] | IC50 [4] [nM] | IC50 [5] [nM] | IC50 [6] [nM] | IC50 [7] [nM] | IC50 [8] [nM] | IC50 [9] [nM] | Ratio IC50 [10] | Ratio IC50 [11] | Ratio IC50 [12] | IC50 [13] [nM] | Ratio IC50 [14] | IC50 [15] [nM] | inhibition in vivo at 30 mg/kg [16] [%]
17 | COc1cc(C(=O)/C=C/c2ccc3c(ccn3C)c2)cc(OC)c1OC | 45 | 53 | 77 | 61 | 67 | 57 | – | – | – | – | – | – | – | – | – | –
18 | COc1ccc2[nH]cc(/C=C/C(=O)c3ccc(OC)c4c3OC(C)(C)C=C4)c2c1 | 398 | 272 | 456 | 782 | 557 | 327 | – | – | – | – | – | – | – | – | – | –
19 | COc1ccc2[nH]cc(/C=C(\C)C(=O)c3cc(OC)c(OC)c(OC)c3)c2c1 | 32 | 74 | 96 | 33 | 48 | 78 | 5060 | – | – | – | – | – | – | – | – | –
20 | COc1cc(C(=O)/C=C/c2ccc3[nH]ccc3c2)cc(OC)c1OC | 28 | 33 | 34 | 28 | 34 | 22 | – | – | – | – | – | – | – | – | – | –
21 | CCn1cc(/C=C(\C)C(=O)c2cc(OC)c(OC)c(OC)c2)c2ccc(OC)cc21 | 21 | 39 | 15 | 32 | 56 | 65 | – | – | – | – | – | – | – | – | – | –
22 | COc1ccc2c(/C=C(\C)C(=O)c3cc(OC)c(OC)c(OC)c3)cn(C)c2c1 | 34 | 41 | 28 | 42 | 61 | 31 | – | – | – | – | – | – | – | – | – | –
23 | COc1cc(C(=O)/C(C)=C/c2cn(C)c3cccc(OC)c23)cc(OC)c1OC | > 1000 | > 1000 | > 1000 | > 1000 | > 1000 | > 1000 | – | – | – | – | – | – | – | – | – | –
24 | COc1cc2c(c(OC)c1OC)C/C(=C\c1cccc3[nH]ccc13)C2=O | 35 | 26 | 35 | 47 | 38 | 27 | – | – | – | – | – | – | – | – | – | –
25 | COc1ccc2c(/C=C/C(=O)c3ccc(OC)c4c3OC(C)(C)C=C4)cn(C)c2c1 | 61 | 58 | 97 | 45 | 87 | 93 | – | – | – | – | – | – | – | – | – | –
26 | C=Cn1cc(/C=C(\C)C(=O)c2cc(OC)c(OC)c(OC)c2)c2ccc(OC)cc21 | 49 | 89 | 91 | 64 | 79 | 67 | – | – | – | – | – | – | – | – | – | –
27 | CC(=O)O[C@H]1C(=O)[C@@]2(C)[C@H]([C@H](OC(=O)c3ccccc3)[C@]3(O)C[C@H](OC(=O)[C@H](O)[C@@H](NC(=O)c4ccccc4)c4ccccc4)C(C)=C1C3(C)C)[C@]1(OC(C)=O)CO[C@@H]1C[C@@H]2O [PACLITAXEL] | 5 | – | – | – | 19 | – | – | 135 | 5680 | – | – | – | 125 | – | 23 | –
28 | COc1ccc2c(c1)c(/C=C(\C)C(=O)c1cc(OC)c(OC)c(OC)c1)cn2C | 427 | 331 | 356 | 548 | 726 | 235 | – | – | – | – | – | – | – | – | – | –
29 | COc1cc(C(=O)/C=C/c2c[nH]c3cccc(OC)c23)cc(OC)c1OC | > 1000 | > 1000 | > 1000 | > 1000 | > 1000 | > 1000 | – | – | – | – | – | – | – | – | – | –
30 | COc1ccc2c(/C=C(\C)C(=O)c3cc(OC)c(OC)c(OC)c3)cn(CCO)c2c1 | 31 | 25 | 21 | 14 | 20 | 35 | – | – | – | – | – | – | – | – | – | –
31 | COc1cc(C(=O)/C=C/c2cccc3c2ccn3C)cc(OC)c1OC | 23 | 30 | 32 | 38 | 41 | 31 | – | – | – | – | – | – | – | – | – | –
32 | COc1ccc2c(/C=C(\C)C(=O)c3cc(OC)c(OC)c(OC)c3)cn(CCBr)c2c1 | 274 | 126 | 259 | 389 | 169 | 146 | – | – | – | – | – | – | – | – | – | –
